Screening data: PubChem BioAssay, Broad Institute
An excerpt weighted towards active compounds, which were near 1.5% of everything screened.
C2C12 statin – suppressors of statin myotoxicity in C2C12 myotubes, primary screen, cell-based, single point, plate reader; C2C12 myotubes + simvastatin, ATP luminescence, 48 h; scaled: DMSO 0, geranylgeraniol control 100; rescue of ATP level, % at 7.49 µM; hit rate 0.78% among 330,000;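 active means mean ATP rescue above about 67%, or every replicate alone reaching that limit, limit read from the data, passing the limit was not always enough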;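 further: myotubes were challenged with 10 µM simvastatin during compound exposure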
Mot1-301 SUMO – yeast Mot1-301 growth rescue at high temperature, primary screen, SUMOylation pathway inhibitor project, S. cerevisiae, ATP luminescence, 38.5C | S. cerevisiae Mot1-301 growth rescue; percent above DMSO median, 100 means doubled | growth rescue, % at 18.8 µM | hit rate 1% among 320,000;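 active means every valid replicate shows activation above 250% relative to neutral control wells; inactive means the rest, any valid replicate at or below 250%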
Cneo AK release – Cryptococcus neoformans cell lysis inducers, primary screen, AK release luminescence, single concentration | lysis activity, % at 15 µM | hit rate 0.2% among 360,000 | C. neoformans lysis, adenylate kinase release luminescence, 4 h; normalised: neutral wells 0, clomiphene wells 100;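 active means mean lysis activity across replicates of at least 80%, whatever share of replicates individually reach that level; inactive means mean lysis activity below 80%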
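Signal: Adenylate kinase release luminescence | Assay system: Log-phase Cryptococcus neoformans yeast cells | Input: Cells at 5 × 10^6 per mL | Buffer or medium: Fresh YPD growth medium | Compound: Single dose | Schedule: Static 4 h at 37 °C with compound, 1 h detection | Controls: Clomiphene | Read-out: Luminescence rise reflecting yeast cell lysis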
Yeast Mot1 SUMO – growth restoration of Mot1-301 yeast on galactose, dose response, SUMO pathway inhibitor project, whole organism, S. cerevisiae, ATP luminescence, cherry-picked samples; shares compounds with Mot1-301 SUMO; S. cerevisiae Mot1-301 galactose growth, 24 h; -100 = growth of slx-deleted rescue strain; growth activity, percent, % at 42 µM; 2,300 tested, under 10 active;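 active means Signal drops as the depositor expects, and the fitted half-maximal dose is no more than ten times the top valid tested dose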;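 further: more negative values mean stronger growth rescue toward the control strain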
Of the large screens only hits and unclear results are named; the others gave an inactive call (follow-up assays come after a bar, where shown); ! = a repeat was not active.

C/C(=N\NC(=O)CNc1cccc(Cl)c1C)C1CC1	none (no result: C2C12 statin, Cneo AK release)
O=C(Nc1nnc(COc2ccc(Cl)cc2)s1)c1cccs1	none
CC(C)(C)n1cnc2cc(NC(=O)c3ccc(Cl)cc3)ccc21	Mot1-301 SUMO 562 | Yeast Mot1 SUMO inactive
C[C@H](CO)N1C[C@H](C)[C@@H](CN(C)C)Oc2ccc(NC(=O)Nc3cccc4ccccc34)cc2CC1=O	none (no result: Mot1-301 SUMO)
O=C(Nc1cccc(F)c1)N[C@@H]1CC[C@@H](CCNS(=O)(=O)c2cccc(Cl)c2)O[C@@H]1CO	none (no result: Mot1-301 SUMO)
Cc1ccc(CSCCNC(=O)CCSc2ccccc2)cc1	none
Cc1ccc(OCC(=O)Nc2nnc(S(=O)(=O)N3CCCCCC3)s2)cc1C	none
CCN(CC)CCCN(Cc1cc2cc(OC)ccc2[nH]c1=O)C(=O)Nc1ccc(F)cc1	Mot1-301 SUMO 463 (no result: C2C12 statin, Cneo AK release) | Yeast Mot1 SUMO inactive
COc1ccc(CCNc2oc(-c3ccc(OC)c(OC)c3)nc2C#N)cc1	none
Cn1c(=NC(=O)COc2ccccc2)sc2cc(F)cc(F)c21	Mot1-301 SUMO 448 (no result: C2C12 statin, Cneo AK release) | Yeast Mot1 SUMO inactive
N#CC(C#N)=C1C=CC=CN1/C(=C\c1ccccc1Cl)C(=O)c1ccccc1	Mot1-301 SUMO 600 (no result: C2C12 statin, Cneo AK release) | Yeast Mot1 SUMO inactive
C[C@@H]1CCCCO[C@H](CN(C)S(=O)(=O)c2cccs2)[C@H](C)CN([C@@H](C)CO)C(=O)c2cc(NS(=O)(=O)c3cn(C)cn3)ccc2O1	none (no result: C2C12 statin, Mot1-301 SUMO)
CC1=CC(C)(C)N(C(=O)CN2C(=O)CCC2=O)c2ccccc21	none (no result: C2C12 statin, Cneo AK release)
C[C@H]1CN([C@@H](C)CO)S(=O)(=O)c2ccc(-c3cccc(C#N)c3)cc2O[C@H]1CN(C)C(=O)c1ccc(F)cc1	none (no result: Mot1-301 SUMO)
CC(=O)c1ccc(NC(=O)c2noc(C(C)C)c2[N+](=O)[O-])cc1	none (no result: C2C12 statin, Cneo AK release)
Cc1cccc2nc3ccccc3cc12	Mot1-301 SUMO 576 | Yeast Mot1 SUMO inactive
COc1ccc(N=C2SC(C(N)=O)CC(=O)N2Cc2ccc3c(c2)OCO3)cc1 (configuration not stated)	none
Cc1ccc(CNc2ccc(CNc3ncn[nH]3)cc2)cc1	none
C[C@@H]1CN([C@@H](C)CO)C(=O)c2cc(NS(=O)(=O)c3cccs3)ccc2O[C@@H]1CN(C)S(=O)(=O)c1cn(C)cn1	none (no result: Mot1-301 SUMO)
C[C@H]1CN([C@@H](C)CO)S(=O)(=O)c2ccc(-c3cncnc3)cc2O[C@H]1CN(C)C(=O)CC1CC1	none (no result: Mot1-301 SUMO)
CCc1cc2c(NCCO)ncnc2s1	Mot1-301 SUMO active (no result: C2C12 statin) | Yeast Mot1 SUMO inactive
CC(C)NC(=O)NC(=O)COC(=O)CCCSc1nc2ccccc2s1	Mot1-301 SUMO 505 | Yeast Mot1 SUMO inactive
C[C@@H]1CN([C@H](C)CO)S(=O)(=O)c2ccc(C#CC3CC3)cc2O[C@@H]1CN(C)S(C)(=O)=O	none (no result: Mot1-301 SUMO)
CC=Cc1ccc2n(c1=O)C[C@H]1[C@H](CO)[C@@H](C(=O)N3CCc4ccccc4C3)N(C(=O)CC)[C@@H]21 (mixture of isomers)	none (no result: Mot1-301 SUMO)
CN(C)c1ccc(CN(Cc2ccco2)C(=O)c2ccco2)cc1	Mot1-301 SUMO 365.8 | Yeast Mot1 SUMO inactive
Cc1ccc(/C=C2\SC(N3CCCC3)=NC2=O)cc1	Mot1-301 SUMO 477 (no result: C2C12 statin, Cneo AK release) | Yeast Mot1 SUMO inactive
CC(C)(C)Cc1nc(-c2ccccn2)no1	Mot1-301 SUMO 392 (no result: C2C12 statin) | Yeast Mot1 SUMO inactive
COc1cccc(NC(=O)N(C)C[C@@H]2Oc3ncc(C#Cc4ccc(F)cc4)cc3C(=O)N([C@@H](C)CO)C[C@@H]2C)c1	none (no result: Mot1-301 SUMO)
COc1cccc(C(=O)NNC(=O)c2ccccc2)c1	none
CC1=C(C#N)S(=O)(=O)C(C#N)C(c2ccccc2)C1 (configuration not stated)	Mot1-301 SUMO 502 (no result: C2C12 statin) | Yeast Mot1 SUMO inactive
C[C@@H]1CCCCO[C@@H](CN(C)C(=O)c2ccncc2)[C@H](C)CN([C@@H](C)CO)C(=O)c2cc(NC(=O)C3CCCCC3)ccc2O1	none (no result: Mot1-301 SUMO)
CC(C)c1ccc(NC(=O)CN(Cc2ccccc2)S(C)(=O)=O)cc1	none
COCCn1c(N2CCN(c3ccc(OC)cc3)CC2)nc2c1c(=O)[nH]c(=O)n2C	none
